Reference: ChEMBL document CHEMBL2424602, “Mannich bases of 7-piperazinylquinolones and kojic acid derivatives: synthesis, in vitro antibacterial activity and in silico study” (2013)
≈ marks a conversion by molar mass, not a printed value.

Experiments:
Format in all cases: functional
[1] = system: Pseudomonas aeruginosa; experiment: Potency index, ratio of norfloxacin MIC to compound MIC for Pseudomonas aeruginosa ATCC 9027
[2] = system: Staphylococcus aureus; experiment: Potency index, ratio of norfloxacin MIC to compound MIC for Staphylococcus aureus ATCC 6538
[3] = system: Klebsiella pneumoniae; experiment: Antibacterial activity against Klebsiella pneumoniae ATCC 10031 assessed as growth inhibition after 18 hrs by agar dilution method; details: ATCC 10031, 18 h
Method in brief: (§1)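 MIC read by conventional agar dilution. Compounds were dissolved at 10.0 mg in 1 mL DMSO and diluted with 9 mL distilled water to make the stock. Two-fold serial dilutions were made in molten sterile Mueller-Hinton agar, with final levels starting at 100, 50, 25, 12.5, 6.25, 3.13, 1.56 and lower.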

[4] = system: Escherichia coli; experiment: Antibacterial activity against Escherichia coli ATCC 8739 assessed as growth inhibition after 18 hrs by agar dilution method; details: ATCC 8739, 18 h; method in brief: as §1
[5] = system: Pseudomonas aeruginosa; experiment: Antibacterial activity against Pseudomonas aeruginosa ATCC 9027 assessed as growth inhibition after 18 hrs by agar dilution method; details: ATCC 9027, 18 h; method in brief: as §1
[6] = system: Bacillus spizizenii; experiment: Antibacterial activity against Bacillus subtilis ATCC 6633 assessed as growth inhibition after 18 hrs by agar dilution method; details: ATCC 6633, 18 h; method in brief: as §1
[7] = system: Staphylococcus epidermidis; experiment: Antibacterial activity against Staphylococcus epidermidis ATCC 12228 assessed as growth inhibition after 18 hrs by agar dilution method; details: ATCC 12228, 18 h; method in brief: as §1
[8] = system: Staphylococcus aureus; experiment: Antibacterial activity against Staphylococcus aureus ATCC 6538 assessed as growth inhibition after 18 hrs by agar dilution method; details: ATCC 6538, 18 h; method in brief: as §1

SMILES | Ratio [1] | Ratio [2] | MIC [3] | MIC [4] | MIC [5] | MIC [6] | MIC [7] | MIC [8]
O=C(O)c1cn(C2CC2)c2cc(N3CCN(Cc4oc(CCl)cc(=O)c4O)CC3)c(F)cc2c1=O | 8 | 4 | 0.195 µg/mL (≈ 0.387 µM) | 0.78 µg/mL (≈ 1.55 µM) | 0.195 µg/mL (≈ 0.387 µM) | 0.39 µg/mL (≈ 0.774 µM) | 0.39 µg/mL (≈ 0.774 µM) | 0.097 µg/mL (≈ 0.192 µM)
CCn1cc(C(=O)O)c(=O)c2cc(F)c(N3CCN(Cc4oc(CO)cc(=O)c4O)C(C)C3)c(F)c21 (racemic) | – | – | 1.56 µg/mL (≈ 3.09 µM) | 0.39 µg/mL (≈ 0.772 µM) | 3.12 µg/mL (≈ 6.18 µM) | 3.12 µg/mL (≈ 6.18 µM) | 6.25 µg/mL (≈ 12.4 µM) | 3.12 µg/mL (≈ 6.18 µM)
CCn1cc(C(=O)O)c(=O)c2cc(F)c(N3CCN(Cc4oc(CO)cc(=O)c4O)CC3)cc21 | – | – | 1.56 µg/mL (≈ 3.29 µM) | 0.78 µg/mL (≈ 1.65 µM) | 3.12 µg/mL (≈ 6.6 µM) | 0.78 µg/mL (≈ 1.65 µM) | 6.25 µg/mL (≈ 13.2 µM) | 3.12 µg/mL (≈ 6.6 µM)
CCn1cc(C(=O)O)c(=O)c2cc(F)c(N3CCN(Cc4oc(CCl)cc(=O)c4O)CC3)cc21 | – | – | 0.78 µg/mL (≈ 1.59 µM) | 0.39 µg/mL (≈ 0.793 µM) | 1.56 µg/mL (≈ 3.17 µM) | 1.56 µg/mL (≈ 3.17 µM) | 1.56 µg/mL (≈ 3.17 µM) | 1.56 µg/mL (≈ 3.17 µM)
COc1c(N2CCN(Cc3oc(CO)cc(=O)c3O)C(C)C2)c(F)cc2c(=O)c(C(=O)O)cn(C3CC3)c12 (stereo unspecified) | – | – | 1.56 µg/mL (≈ 2.95 µM) | 0.39 µg/mL (≈ 0.737 µM) | 0.78 µg/mL (≈ 1.47 µM) | 3.12 µg/mL (≈ 5.9 µM) | 3.12 µg/mL (≈ 5.9 µM) | 0.78 µg/mL (≈ 1.47 µM)
CCn1cc(C(=O)O)c(=O)c2cc(F)c(N3CCNCC3)cc21 [NORFLOXACIN] | – | – | 0.39 µg/mL (≈ 1.22 µM) | 0.195 µg/mL (≈ 0.611 µM) | 1.56 µg/mL (≈ 4.89 µM) | 0.195 µg/mL (≈ 0.611 µM) | 0.39 µg/mL (≈ 1.22 µM) | 0.39 µg/mL (≈ 1.22 µM)
O=C(O)c1cn(C2CC2)c2cc(N3CCN(Cc4oc(CO)cc(=O)c4O)CC3)c(F)cc2c1=O | – | – | 1.56 µg/mL (≈ 3.21 µM) | 0.78 µg/mL (≈ 1.61 µM) | 1.56 µg/mL (≈ 3.21 µM) | 3.12 µg/mL (≈ 6.44 µM) | 3.12 µg/mL (≈ 6.44 µM) | 1.56 µg/mL (≈ 3.21 µM)
CCn1cc(C(=O)O)c(=O)c2cc(F)c(N3CCN(Cc4oc(CO)cc(=O)c4O)CC3)nc21 | – | – | 12.5 µg/mL (≈ 26.3 µM) | 1.56 µg/mL (≈ 3.29 µM) | 12.5 µg/mL (≈ 26.3 µM) | 12.5 µg/mL (≈ 26.3 µM) | 12.5 µg/mL (≈ 26.3 µM) | 6.25 µg/mL (≈ 13.2 µM)
COc1c(N2CCN(Cc3oc(CCl)cc(=O)c3O)C(C)C2)c(F)cc2c(=O)c(C(=O)O)cn(C3CC3)c12 (stereo unspecified) | – | – | 1.56 µg/mL (≈ 2.85 µM) | 1.56 µg/mL (≈ 2.85 µM) | 0.78 µg/mL (≈ 1.42 µM) | 1.56 µg/mL (≈ 2.85 µM) | 1.56 µg/mL (≈ 2.85 µM) | 0.39 µg/mL (≈ 0.712 µM)
